This note sets out measurements from ChEMBL document CHEMBL1909594, “Synthesis of polyfunctionalized piperidone oxime ethers and their cytotoxicity on HeLa cells” (Bioorg Med Chem Lett, 2011).

Experiment [1] has as its system HeLa. In words: cells. Format: functional, cell-based. The settings on record: Homo sapiens, 24 h.
For experiment [2], the system named is HeLa. In words: Induction of apoptosis in human HeLa cells assessed as margination of chromation into horseshoe shaped structure at 25 uM after 24 hrs using Hoechst staining method. Format: functional, cell-based. The gist of the method:
(§1)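 HeLa cells at 1 × 10⁴ cells/well in 96-well plates, in three replicates, were treated and incubated overnight at 37 °C. Cells were washed twice with PBS and fixed in 4% paraformaldehyde in PBS for one day. They were stained with 1 µg/mL Hoechst 33342 for 20 min at room temperature. Nuclei were imaged by fluorescence microscopy at 360/470 nm excitation/emission.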

In experiment [3] the test system is HeLa. In words: Induction of apoptosis in human HeLa cells assessed as chromosomal condensation at 25 uM after 24 hrs using Hoechst staining method. Format: functional, cell-based. The gist of the method: as §1
The subject of experiment [4] is HeLa. In words: Induction of apoptosis in human HeLa cells assessed as chromosomal fragmentation at 25 uM after 24 hrs using Hoechst staining method. In kind it is functional, cell-based. The gist of the method: as §1
Experiment [5] deals with HeLa. In words: Induction of apoptosis in human HeLa cells assessed as formation of apoptotic bodies at 25 uM after 24 hrs using Hoechst staining method. In kind it is functional, cell-based. An outline of the steps:
as §1

The subject of experiment [6] is HeLa. In words: Induction of apoptosis in human HeLa cells assessed as fragmentation of nucleus at 25 uM after 24 hrs using Hoechst staining method. Format: functional, cell-based. An outline of the steps: as §1
In experiment [7] the test system is HeLa. In words: Induction of apoptosis in human HeLa cells assessed as cell membrane rupture at 25 uM after 24 hrs using Hoechst staining method. The settings on record: in the assay text read “by phase contrast microscopy” for “using Hoechst staining method”. Format: functional, cell-based. An outline of the steps:
(§2)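 HeLa cells (ATCC) were grown in DMEM with 10% heat-inactivated FBS plus penicillin/streptomycin at 37 °C under 5% CO₂. Cells at 1 × 10⁵/well were exposed to compound for 24 h. Morphology changes were then examined by phase-contrast light microscopy against untreated cells.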

Experiment [8] concerns HeLa. In words: Induction of apoptosis in human HeLa cells assessed as deformed nucleus/cytoplasm consistency at 25 uM after 24 hrs using Hoechst staining method. Format: functional, cell-based. The gist of the method: as §1
Experiment [9] relates to HeLa. In words: Induction of apoptosis in human HeLa cells assessed as cytoplasm content release at 25 uM after 24 hrs using Hoechst staining method. In kind it is functional, cell-based. The settings on record: in the assay text read “by phase contrast microscopy” for “using Hoechst staining method”. The gist of the method:
as §2

Experiment [10] concerns HeLa. In words: Ratio of camptothecin IC50 to compound IC50 for human HeLa cells. In kind it is functional.
The subject of experiment [11] is HeLa. In words: Induction of apoptosis in human HeLa cells assessed as blebbing of cellular membrane at 25 uM after 24 hrs using Hoechst staining method. Format: functional, cell-based. The settings on record: in the assay text read “by phase contrast microscopy” for “using Hoechst staining method”. An outline of the steps:
as §2

Calls of active or inactive are those of the source. No cut-off for these calls is given here.

Take `CO/N=C1\C[C@@H](c2ccccc2)N[C@@H](c2ccccc2)[C@@H]1C` (relative stereo): in the experiment on HeLa [1], the concentration for half-maximal inhibition (IC50) worked out at 113 µM.
The same measure, in the same setting: with `CO/N=C1/[C@@H](C)[C@H](c2ccc(OC)cc2)N[C@H](c2ccc(OC)cc2)[C@H]1C` the figure was 93.9 µM; with `CC[C@@]1(O)C(=O)OCc2c1cc1n(c2=O)Cc2cc3ccccc3nc2-1` [CAMPTOTHECIN], 8.93 µM.
The same measure, in the same setting: with `CO/N=C1\C[C@@H](c2ccc(C)cc2)N[C@@H](c2ccc(C)cc2)[C@@H]1C` the figure was 81.6 µM; with `CO/N=C1\C[C@@H](c2ccccc2)N[C@@H](c2ccccc2)[C@@H]1C(C)C`, 49.5 µM.
The compound `CO/N=C1/[C@@H](C)[C@H](c2cccc(F)c2)N[C@H](c2cccc(F)c2)[C@H]1C` registered an IC50 in the experiment with HeLa [1] of 37.9 µM.
With `CC[C@@H]1/C(=N/OC)C[C@@H](c2ccccc2)N[C@H]1c1ccccc1`, inhibition in the experiment on HeLa [1] was half-maximal at 57.3 µM (IC50).
Regarding `CO/N=C1\C[C@@H](c2ccc(Cl)cc2)N[C@@H](c2ccc(Cl)cc2)[C@@H]1C` (relative stereo), in the experiment on HeLa [1], half-maximal inhibition (IC50) required 49 µM.
`CO/N=C1\C[C@@H](c2ccc(C)cc2)N(C)[C@@H](c2ccc(C)cc2)[C@@H]1C`: the 50% inhibitory concentration (IC50) in the experiment on HeLa [1] was 47.7 µM.
The compound `CO/N=C1/[C@@H](C)[C@H](c2ccc(C(C)C)cc2)N[C@H](c2ccc(C(C)C)cc2)[C@H]1C` had an IC50 in the experiment with HeLa [1] of 51 µM.
For `CC[C@@H]1/C(=N/OC)C[C@@H](c2ccccc2)N(C)[C@H]1c1ccccc1`, the IC50 with HeLa [1] was 41.7 µM. The IC50 values of the last two compounds are within 1.5-fold of each other.
In the experiment on HeLa [1], `CO/N=C1\C[C@@H](c2ccc(OC)cc2)N[C@@H](c2ccc(OC)cc2)[C@@H]1C` gave a concentration for half-maximal inhibition (IC50) of 154 µM.
As for `CO/N=C1/[C@@H](C)[C@H](c2ccc(C)cc2)N[C@H](c2ccc(C)cc2)[C@H]1C`, in the experiment with HeLa [1], 54.9 µM corresponded to half-maximal inhibition (IC50).
Same read-out and setting: with `COc1cc([C@@H]2c3cc4c(cc3[C@@H](O[C@@H]3O[C@@H]5CO[C@@H](C)O[C@H]5[C@H](O)[C@H]3O)[C@H]3COC(=O)[C@H]23)OCO4)cc(OC)c1O` [ETOPOSIDE] the figure was 23.3 µM; with `CO/N=C1\C[C@@H](c2ccccc2)N[C@@H](c2ccccc2)C1` (relative stereo), 121 µM; with `CO/N=C1\C[C@@H](c2cccc(F)c2)N[C@@H](c2cccc(F)c2)[C@@H]1C`, 38.4 µM.
Take `CO/N=C1\C[C@@H](c2ccc(F)cc2)N(C)[C@@H](c2ccc(F)cc2)[C@@H]1C`: 40.7 µM corresponded to half-maximal inhibition with HeLa [1] (IC50).
On the same count and under the same terms, next, `CO/N=C1\C[C@@H](c2ccc(OC)cc2)N(C)[C@@H](c2ccc(OC)cc2)[C@@H]1C`: 80.6 µM.
For `CO/N=C1\C[C@@H](c2ccc(Br)cc2)N[C@@H](c2ccc(Br)cc2)[C@@H]1C` (relative stereo), the outcome in the experiment on HeLa [2], in the experiment with HeLa [3], in the experiment on HeLa [4], in the experiment on HeLa [5], in the experiment with HeLa [6] and in the experiment with HeLa [7] was Active. Besides, the result in the experiment on HeLa [8], with HeLa [9] and with HeLa [11] was Active. The “Ratio IC50” value in the experiment with HeLa [10] worked out at 3. Further, the IC50 with HeLa [1] turned out to be 25 µM.
In the experiment on HeLa [1], `CO/N=C1\C[C@@H](c2ccc(Cl)cc2)N(C)[C@@H](c2ccc(Cl)cc2)[C@@H]1C` returned an IC50 of 36.3 µM.
Regarding `CO/N=C1\C[C@@H](c2ccc(F)cc2)N[C@@H](c2ccc(F)cc2)[C@@H]1C`, the IC50 in the experiment with HeLa [1] came to 49.2 µM.
`CCOc1ccc([C@H]2N[C@@H](c3ccc(OCC)cc3)[C@H](C)/C(=N/OC)[C@@H]2C)cc1` had a half-inhibitory concentration (IC50) with HeLa [1] of 98 µM.

What is called IC50 is the concentration at which inhibition is half-maximal. The low end stands for higher potency, the high end for lower potency.
